Measurements taken from PubChem BioAssay.
Records with an inconclusive call do not appear.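 The calls were made as follows, unless noted: active = RAM network inhibition above 8.4% in each of two replicates, 3 SD over the compound average; inconclusive = above 8.4% inhibition in only one replicate; inactive = 8.4% inhibition or less in each replicate.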

Legend:
[1] = OD615 S. cerevisiae growth inhibition, permissive medium, pilot counter-assay, permissive growth control for S. cerevisiae lifespan shortening project (AID 705;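 active = growth inhibition above 25% in both replicates, a cutoff set 3 SD above the mean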); conditions: OD615, 24 h, at 10 µM, stronger effect = higher value
Outline: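 assay system = Saccharomyces cerevisiae strain carrying genetically modified DeaD replicative-lifespan system | technique = absorbance (optical density) at 615 nm | buffer or medium = permissive raffinose/galactose medium | timing = cells pre-grown 4 h, then 24 h compound exposure, 30 °C humidified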

[2] = Restrictive medium S. cerevisiae growth inhibition, OD615, pilot screen of yeast lifespan reduction project, restrictive growth control (AID 706;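 active = growth inhibition above a set limit, 3 SD over mean compound inhibition, in both replicates, cut at about 43% in these data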;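 also: modified DeaD lifespan yeast strain shifted to restrictive glucose medium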); conditions: OD615, 48 h, at 10 µM, stronger effect = higher value
Outline: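 System: modified S. cerevisiae. Buffer or medium: CSMM-D glucose medium. Incubation: 4 h pre-growth plus 48 h compound exposure, 30 °C. Detection: absorbance (optical density) measured at 615 nm.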

[3] = viability gain of MRP-1-high H69AR cells under doxorubicin, pilot screen, MRP-1 activator project, CellTiter-Glo, duplicate (AID 807;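 active = viability increase at or above a cutoff of the median across tested compounds plus 3 SD, cut at about 8.5% in these data, passing the limit was not always enough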;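 also: compound pretreatment 18-22 h then 72 h combined with doxorubicin; 0% = doxorubicin alone and 100% = vehicle without doxorubicin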); conditions: H69AR viability with doxorubicin, CellTiter-Glo luminescence; at 10 µM; stronger effect = higher value
[4] = growth suppression of beta-catenin knockout HCT116, pilot screen, human colon tumor cells (AID 823;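 active = cell viability at or below a set limit in both duplicate runs, the limit being the all-compound median minus 4 SD, cut at about 23% in these data, passing the limit was not always enough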;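 also: 0% = wells killed by 20 µM Hyamine and 100% = untreated DMSO cell wells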); conditions: CellTiter-Glo, 60 h, at 10 µM, stronger effect = lower value
[5] = growth suppression of PTEN-deleted HCT116, pilot screen, cell-based, HCT116 clonal line, CellTiter-Glo (AID 824;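 active = viability at or below 27.92% in each of two runs, the all-compound median minus 4 SD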;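 also: 0% = 20 µM Hyamine control and 100% = vehicle cell control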); conditions: 60 h, at 10 µM, stronger effect = lower value
[6] = inhibitors of the yeast RAM network, pilot screen, dse1pr::URA3 reporter, 5-FOA selection (AID 869;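 active = inhibition over a set limit, the all-compound mean plus 3 SD, in both replicate runs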;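 also: 0% = DMSO wells with no growth and 100% = 10 µM 1-NA-PP1 with full growth; RAM network block rescues cells from 5-FOA so hits raise OD615 growth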); conditions: S. cerevisiae dse1pr::URA3 5-FOA growth, OD615, 2 d; at 10 µM; stronger effect = higher value; strain carries analog-sensitive mutant Cbk1 kinase
[7] = RAM signaling pathway blockade in yeast – S. cerevisiae, Pdr1DBD-CYC8 efflux-inhibited sensitized strain, primary screen (AID 1298);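 also: 0% = DMSO untreated cells without growth and 100% = 10 µM 1-NA-PP1 full growth; higher means more yeast growth rescued from 5-FOA killing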; conditions: S. cerevisiae cbk1-as DSE1-URA3 strain, 5-FOA growth OD615, 2 d; at 50 µM; stronger effect = higher value

Cc1ccc(NC(=O)Cn2cc3c(n2)CCC(C)C3)cc1 (stereo not drawn)
inactive: growth inhibition [1] -1.07% | growth inhibition [2] 2.22% | viability increase [3] 0.37% | viability [4] 106% | viability [5] 88.6% | inhibition [6] 0.39% | RAM network inhibition [7] 1.64%

CSc1nnc(NC(=O)c2cc3ccccc3oc2=O)s1
inactive: growth inhibition [1] -6.82% | growth inhibition [2] -6.74% | viability increase [3] -2.29% | viability [4] 93.8% | viability [5] 95.5% | inhibition [6] 1.24% | RAM network inhibition [7] 4.01%

O=C(CN1CCOc2ccccc21)NCc1ccco1
inactive: growth inhibition [1] -11.6% | growth inhibition [2] -14.4% | viability increase [3] -4.51% | viability [4] 88.1% | viability [5] 82.9% | inhibition [6] 0.09% | RAM network inhibition [7] 0.05%

O=C(c1ccc(CS(=O)(=O)c2c(Cl)cccc2Cl)o1)N1CCCC1
inactive: growth inhibition [1] -1.83% | growth inhibition [2] -21% | viability increase [3] -1.96% | viability [4] 103% | viability [5] 93.2% | inhibition [6] 2.21% | RAM network inhibition [7] -0.84%

CCOC(=O)N1CCN(C(=O)CSc2nnc(-c3cccs3)o2)CC1
inactive: growth inhibition [1] 0.955% | growth inhibition [2] 3.94% | viability increase [3] 0.87% | viability [4] 104% | viability [5] 108% | inhibition [6] 0.595% | RAM network inhibition [7] 1.07%

Oc1cc(Cc2ccccc2)cnc1CN1CCCCC1
inactive: growth inhibition [1] -10.9% | growth inhibition [2] 2.06% | viability increase [3] -1% | viability [4] 95.6% | viability [5] 98% | inhibition [6] 0.305% | RAM network inhibition [7] 3.35%

CCSCCOC(=O)C1=C(C)NC(=O)NC1c1cccc(OC)c1OC (stereo not drawn)
inactive: growth inhibition [1] -15% | growth inhibition [2] -9.84% | viability increase [3] -1.39% | viability [4] 96.8% | viability [5] 96.9% | inhibition [6] 0.96% | RAM network inhibition [7] 0.63%

CCOc1ccc(-c2nnc(-c3ccco3)o2)cc1
inactive: growth inhibition [1] -1.61% | growth inhibition [2] 5.67% | viability increase [3] 1.72% | viability [4] 94.5% | viability [5] 101% | inhibition [6] 0.695% | RAM network inhibition [7] 2.38%

Cc1noc(NS(=O)(=O)c2ccc(NC(=O)CSc3ncccn3)cc2)c1C
inactive: growth inhibition [1] -3.47% | growth inhibition [2] -2.18% | viability increase [3] -0.58% | viability [4] 109% | viability [5] 95.2% | inhibition [6] 0.615% | RAM network inhibition [7] 1.94%

Cc1cc(C(=O)NCc2cccs2)n(-c2ccccc2)n1
inactive: growth inhibition [1] -10.7% | growth inhibition [2] -6.11% | viability increase [3] 0.91% | viability [4] 102% | viability [5] 90.6% | inhibition [6] 1.03% | RAM network inhibition [7] 5.86%

CSc1ccc(CN2CCC(O)CC2)cc1
inactive: growth inhibition [1] -12.7% | growth inhibition [2] -15.8% | viability increase [3] -0.93% | viability [4] 102% | viability [5] 100% | inhibition [6] 1.4% | RAM network inhibition [7] 5.11%

CC1CCCCN1C(=O)c1ccc(S(=O)(=O)N2CCCCC2C)cc1 (stereo not drawn)
inactive: growth inhibition [1] -5.29% | growth inhibition [2] -15.2% | viability increase [3] -2.45% | viability [4] 96.7% | viability [5] 95.6% | inhibition [6] 1.99% | RAM network inhibition [7] 2.28%

COc1ccc(N2CCN(S(=O)(=O)c3ccc(OC)cc3)CC2)cc1
inactive: growth inhibition [1] -4.01% | growth inhibition [2] 3.09% | viability increase [3] -5.5% | viability [4] 99.3% | viability [5] 106% | inhibition [6] 0.885% | RAM network inhibition [7] 3.84%

Cc1c(NC(=O)c2ccc3c(c2)OCO3)cccc1-c1nc2ncccc2o1
inactive: growth inhibition [1] -9.32% | growth inhibition [2] -13.2% | viability increase [3] -1.14% | viability [4] 102% | viability [5] 95.3% | inhibition [6] 2.48% | RAM network inhibition [7] 3.92%

O=C(CCN1C(=O)c2ccccc2C1=O)N1CCN(Cc2ccc(Cl)cc2Cl)CC1
inactive: growth inhibition [1] -8.77% | growth inhibition [2] -18% | viability increase [3] 1.45% | viability [4] 98.3% | viability [5] 104% | inhibition [6] 1.12% | RAM network inhibition [7] 7.67%

COC(=O)c1ccc(N=c2sc(C(=O)OC)cc(=O)n2C)cc1
inactive: growth inhibition [1] -4.13% | growth inhibition [2] -3.27% | viability increase [3] -5.93% | viability [4] 71.2% | viability [5] 62.5% | inhibition [6] 0.495% | RAM network inhibition [7] 3.85%

CN(C(=O)c1ccc2c(c1)OCO2)C1(C(=O)NC2CCCCC2)CCCCC1
inactive: growth inhibition [1] -8.36% | growth inhibition [2] 0.39% | viability increase [3] -1.06% | viability [4] 90.6% | viability [5] 83.6% | inhibition [6] 1.91% | RAM network inhibition [7] 0.21%

Cc1noc(C)c1S(=O)(=O)N1CCN(C(c2ccccc2)c2ccc(Cl)cc2)CC1 (stereo not drawn)
inactive: growth inhibition [1] -1.19% | growth inhibition [2] -0.625% | viability increase [3] 0.02% | viability [4] 66.3% | viability [5] 67.5% | inhibition [6] 1.61% | RAM network inhibition [7] 7.2%

COc1ccc(OCC(=O)N2CCN(C(=O)c3ccccc3)CC2)cc1
inactive: growth inhibition [1] -15.8% | growth inhibition [2] -9.8% | viability increase [3] 1.19% | viability [4] 91.1% | viability [5] 87.2% | inhibition [6] 1.66% | RAM network inhibition [7] 0.47%

Cn1c(=O)c2c(nc(CN3CCN(CCO)CC3)n2Cc2ccccc2Cl)n(C)c1=O
inactive: growth inhibition [1] 4.8% | growth inhibition [2] -2.67% | viability increase [3] -3.91% | viability [4] 98.2% | viability [5] 96.2% | inhibition [6] 0.875% | RAM network inhibition [7] 4.94%

Cc1ccc(S(=O)(=O)NCc2nc3ccccc3[nH]2)cc1
inactive: growth inhibition [1] -4.75% | growth inhibition [2] 4.05% | viability increase [3] 1.61% | viability [4] 98.7% | viability [5] 97.8% | inhibition [6] 2.42% | RAM network inhibition [7] 1.58%

CC(=O)c1sc(NC(=O)c2ccccc2F)nc1C
inactive: growth inhibition [1] -10.4% | growth inhibition [2] -3.2% | viability increase [3] -0.32% | viability [4] 79% | viability [5] 75.2% | inhibition [6] 0.31% | RAM network inhibition [7] 0.74%

Cc1nnc(SCCn2c(N(C)Cc3ccccc3)nc3c2c(=O)[nH]c(=O)n3C)s1
inactive: growth inhibition [1] -9.54% | growth inhibition [2] -5.15% | viability increase [3] -3.65% | viability [4] 99.8% | viability [5] 97.5% | inhibition [6] 2.33% | RAM network inhibition [7] 5.64%

CCCc1cc(=O)[nH]c(SCC(=O)NC2CCCCC2)n1
inactive: growth inhibition [1] 2.37% | growth inhibition [2] 0.01% | viability increase [3] -1.41% | viability [4] 89.5% | viability [5] 94.8% | inhibition [6] 0.82% | RAM network inhibition [7] 0.46%
